Measurements taken from ChEMBL document CHEMBL5344453, “Selective Recognition of c-KIT 1 G-Quadruplex by Structural Tuning of Heteroaromatic Scaffolds and Side Chains” (ACS Med Chem Lett, 2024).
pIC50, pKd: −log10 of the molar value. The source made the active and inactive calls. The calls are words filed in the database; no cut-off is given here.

Legend:
Quadruplex DNA [1] = test: Stabilization of calf thymus […] ds DNA 5-FAM-CAATCGGATCGAATTCGATCCGATTG-TAMRA-3 assessed as change in melting temperature at 1 uM incubated for 1 hr in dark condition by FRET-based melting assay; type: nucleic-acid assay; conditions: Bos taurus
Summary of the method: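 FRET melting of dual-fluorophore-tagged oligonucleotides (200 nM) in 60 mM potassium cacodylate buffer, pH 7.4, with ligand at 1 μM; ΔTm taken against the ligand-free oligonucleotide Tm as control.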

Quadruplex DNA [2] = test: Stabilization of G-quadruplex c-KIT1 5-FAM-GGGAGGGCGCTGGGAGGAGGG-TAMRA-3 (unknown origin) assessed as change in melting temperature at 7 uM incubated for 1 hr in dark condition by FRET-based melting assay; type: nucleic-acid assay
Summary of the method: (§1)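 FRET melting of dual-fluorophore (FAM/TAMRA) tagged G-quadruplex (200 nM) in 60 mM potassium cacodylate, pH 7.4. The screen used 1 μM ligand; dose series used 1, 3, 5, 7 and 10 μM. ΔTm was taken against the Tm of the same oligonucleotide without ligand.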

Quadruplex DNA [3] = test: Stabilization of G-quadruplex c-KIT2 5-FAM-GGGCGGGCGCGAGGGAGGGG-TAMRA-3 (unknown origin) assessed as change in melting temperature at 10 uM incubated for 1 hr in dark condition by FRET-based melting assay; type: nucleic-acid assay; summary of the method: as §1
Quadruplex DNA [4] = test: Stabilization of fluorophore tagged G-quadruplex c-KIT1 (unknown origin) assessed as change in melting temperature in presence of 0 to 100 equiv calf thymus DNA at 1 uM incubated for 1 hr in dark condition by competitive FRET-based melting assay; type: nucleic-acid assay
Summary of the method: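 Competitive FRET melting with fluorophore-labeled c-KIT 1 G-quadruplex and 1 μM ligand. Unlabeled calf thymus DNA was added at 0, 1, 5, 10, 50 and 100 molar equivalents over the labeled DNA, and ΔTm was monitored.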

Quadruplex DNA [5] = test: Binding affinity to excessive G-quadruplex c-KIT2 5-FAM-GGGCGGGCGCGAGGGAGGGG-TAMRA-3 (unknown origin) assessed as fold increase in fluorescence intensity at 1 uM incubated for 1 hr in dark condition by fluorescence spectroscopy assay; type: nucleic-acid assay
Summary of the method: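 Fluorimetric titration in 100 mM Tris-KCl buffer, pH 7.4. Ligand fixed at 1.0 μM and titrated with increasing concentrations of each G-quadruplex until fluorescence saturation. The fold increase in ligand fluorescence intensity was read, and Kd was derived from the titration plot.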

Quadruplex DNA [6] = test: Binding affinity to G-quadruplex c-KIT1 5-FAM-GGGAGGGCGCTGGGAGGAGGG-TAMRA-3 (unknown origin) assessed as dissociation constant by fluorescence spectroscopy assay; type: nucleic-acid assay
Quadruplex DNA [7] = test: Binding affinity to G-quadruplex c-KIT 2 5-FAM-GGGCGGGCGCGAGGGAGGGG-TAMRA-3 (unknown origin) assessed as dissociation constant by fluorescence spectroscopy assay; type: nucleic-acid assay
Summary of the method: (§2)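 Fluorimetric titration of ligand held at 1.0 μM with increasing concentrations of G4 or dsDNA until saturation. Change in ligand fluorescence intensity was fitted for Kd. Run in 100 mM Tris-KCl buffer, pH 7.4.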

Quadruplex DNA [8] = test: Binding affinity to G-quadruplex BCL-2 5-FAM-AGGGGCGGGCGCGGGAGGAAGGGGGCGGGAGCGGGGCTG-TAMRA-3 (unknown origin) assessed as dissociation constant by fluorescence spectroscopy assay; type: nucleic-acid assay; summary of the method: as §2
K562 [9] = test: Cytotoxicity against human c-KIT-positive K562 cells assessed as cell viability measured after 24 hrs by XTT formazan assay; type: functional, cell-based; conditions: K562, 24 h
MCF7 = test: Cytotoxicity against human MCF7 cells assessed as cell viability measured after 24 hrs by XTT formazan assay; type: functional, cell-based; conditions: MCF7, 24 h
[10] = Induction of cell permeation in human c-KIT-positive K562 cell membrane assessed as fold increase in (G- quadruplex/antibody complex) BG4 foci at 3 uM measured after 24 hrs by immunofluorescence assay; type: functional
Summary of the method: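 K562 cells were treated with ligand (3 or 5.5 μM) and immunostained with G4-specific antibody BG4. Nuclear BG4 foci were counted by confocal microscopy and expressed relative to untreated cells.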

K562 [11] = test: Attenuation of proto-oncogene expression in human c-KIT-positive K562 cells assessed as reduction in c-KIT oncogene expression at 3 uM measured after 24 hrs by qRT-PCR analysis relative to control; type: functional
Summary of the method: (§3)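 K562 cells treated 24 h at two doses per ligand (3 and 6 μM, 5.5 and 11 μM; positive control 2 and 4 μM). c-KIT, c-MYC and BCL-2 mRNA measured by qRT-PCR and normalized to housekeeping gene 18s, relative to untreated control.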

K562 [12] = test: Attenuation of proto-oncogene expression in human c-KIT-positive K562 cells assessed as reduction in c-KIT oncogene expression at 6 uM measured after 24 hrs by qRT-PCR analysis relative to control; type: functional; summary of the method: as §3
K562 [13] = test: Attenuation of proto-oncogene expression in human c-KIT-positive K562 cells assessed as reduction in BCL-2 oncogene expression at 6 uM measured after 24 hrs by qRT-PCR analysis relative to control; type: functional; summary of the method: as §3
[14] = Reduction of c-KIT oncogene expression in human K562 cells transfected with c-KIT plasmid construct assessed as reduction in luciferase expression at 6 uM measured after 36 hrs by luciferase reporter assay; type: functional
Summary of the method: (§4)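 K562 cells were transfected with luciferase plasmids carrying the c-KIT, c-MYC or BCL-2 promoter G4. They were then treated with ligand (3 and 6 μM or 5.5 and 11 μM), and relative luciferase expression was measured.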

[15] = Reduction of BCL-2 oncogene expression in human K562 cells transfected with BCL-2 plasmid construct assessed as reduction in luciferase expression at 3 uM measured after 36 hrs by luciferase reporter assay; type: functional; summary of the method: as §4
[16] = Reduction of c-KIT protein expression in human K562 cells at 6 uM measured after 24 hrs by Western blotting analysis relative to control; type: functional
Summary of the method: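 K562 cells were treated with ligand (3 and 6 μM or 5.5 and 11 μM). c-KIT protein was measured by Western blot with GAPDH as the housekeeping reference, relative to control.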

K562 [17] = test: Induction of apoptosis in human K562 cells assessed as cell death at 6 uM incubated for 24 hrs by FITC-Annexin V and PI analysis relative to control; type: functional
Summary of the method: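 K562 cells after ligand treatment dual-stained with annexin V and propidium iodide. Apoptotic cell populations (early and late) scored by flow cytometry dot plot analysis.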

In the case of `CN(C)CCCNC(=O)c1ccc(-n2cc(-c3ccc4[nH]c5ccccc5c4c3)nn2)cc1`, the ΔTm (Quadruplex DNA [1]) was 0.7 °C, the ΔTm (Quadruplex DNA [2]) was 26.5 °C and the ΔTm (Quadruplex DNA [3]) was 18.1 °C. The Activity (Quadruplex DNA [4]) was “Active”, the fold change (FC) (Quadruplex DNA [5]) was 1.6 and the pKd (Quadruplex DNA [6]) was 5.85. It also gave a pKd (Quadruplex DNA [7]) of 5.55, a pKd (Quadruplex DNA [8]) of 5.32 and a pIC50 (K562 [9]) of 5.21. For the same molecule, the pIC50 (MCF7) was 4.70, the “fold change (FC)” value [10] was 5.4 and the inhibition at 3 µM (K562 [11]) was 28%. It also gave an inhibition at 6 µM (K562 [12]) of 73%, an inhibition at 6 µM (K562 [13]) of 39% and an inhibition at 6 µM [14] of 69%. For the same molecule, the inhibition at 3 µM [15] was 7.8%, the inhibition at 6 µM [16] was 65.5% and the Activity (K562 [17]) was 63%.
